Bioassay records (PubChem BioAssay)
A selection: hits, their analogues and other compounds. The true share with any hit is near 1.8%.
Scp-1 inhibitor – inhibitors of human Scp-1 phosphatase; 340,000 tested, 0.88% active; inhibition, % at 20 µM; Q9GZU7; Recombinant Scp1, phosphopeptide, malachite green phosphate absorbance;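 active = inhibition above about 50% at 20 µM, limit read from the data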;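 note: plate controls were DMSO wells with enzyme for no effect and wells lacking enzyme for full effect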
Target sequence (Q9GZU7 76-261 limits assumed): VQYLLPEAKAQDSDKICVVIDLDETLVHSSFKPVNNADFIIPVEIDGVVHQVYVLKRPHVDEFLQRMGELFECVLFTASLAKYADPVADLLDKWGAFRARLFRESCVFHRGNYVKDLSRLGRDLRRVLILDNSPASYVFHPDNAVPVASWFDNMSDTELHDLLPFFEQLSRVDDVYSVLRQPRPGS
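Assay system: SCP-1 catalytic fragment, aa 76-261 | Buffer or medium: Tris acetate buffer pH 5.5 with MgCl2 and Tween-20 | Compound: One concentration, 20 µM, with 1.0% DMSO | Also added: Phospho 17-mer peptide substrate | Signal: Absorbance at 630 nm | Incubation: 45 min enzyme reaction at room temperature | Measure: % inhibition of SCP-1 phosphate liberation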
SUMO1 PPI mod – SUMO1-SIM interaction modulation; 360,000 tested, 0.33% active; P63165; inhibition, % at 20 µM; SUMO1 binding to a labelled peptide, TR-FRET, 1 h; in the data active = inhibition above about 37%
LMPTP block – blocks human LMPTP phosphatase | P24666 | recombinant LMPTP-A, OMFP fluorogenic substrate, fluorescence intensity | inhibition, % at 20 µM | 360,000 tested, 0.22% active;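 active = compounds that cut the enzyme signal by at least half of the control window in the single-dose screen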;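 note: plate controls were DMSO wells with enzyme plus substrate for no effect and substrate without enzyme for full effect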
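Test system: LMPTP-A phosphatase enzyme; input: 0.625 nM LMPTP-A final; reagent: OMFP substrate, 400 µM final; compound dosing: 20 µM single dose, 3% DMSO; incubation: 50 min dark incubation at room temperature; measured by: endpoint fluorescence intensity from OMFP dephosphorylation; measure: % inhibition relative to no-enzyme and uninhibited control wells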
STEP inh – blocks human striatal-enriched tyrosine phosphatase. P54829. recombinant STEP, OMFP fluorogenic substrate, fluorescence. inhibition, % at 20 µM. 360,000 tested, 0.25% active. AID 588621;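 active = inhibition at 20 µM, scaled per plate between control wells, above about 37%, limit read from the data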;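 note: 0% = DMSO with enzyme and substrate and 100% = substrate only without enzyme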
Target sequence (P54829 whole entry, looked up): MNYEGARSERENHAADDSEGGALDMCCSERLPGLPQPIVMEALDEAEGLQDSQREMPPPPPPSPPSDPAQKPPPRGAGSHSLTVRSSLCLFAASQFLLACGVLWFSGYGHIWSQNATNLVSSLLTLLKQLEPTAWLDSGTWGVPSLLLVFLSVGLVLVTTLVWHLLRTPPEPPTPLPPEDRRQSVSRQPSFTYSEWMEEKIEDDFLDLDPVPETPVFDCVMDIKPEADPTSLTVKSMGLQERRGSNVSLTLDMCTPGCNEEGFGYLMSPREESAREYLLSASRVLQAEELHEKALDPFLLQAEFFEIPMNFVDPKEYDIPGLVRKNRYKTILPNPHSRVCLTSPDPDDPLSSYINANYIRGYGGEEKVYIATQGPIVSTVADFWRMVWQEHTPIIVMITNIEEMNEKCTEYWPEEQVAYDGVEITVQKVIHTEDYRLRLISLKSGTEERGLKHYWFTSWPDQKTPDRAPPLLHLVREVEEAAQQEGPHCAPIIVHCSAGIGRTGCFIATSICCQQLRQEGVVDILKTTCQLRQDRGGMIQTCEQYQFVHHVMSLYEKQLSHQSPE
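Test system: STEP tyrosine phosphatase / Reagent: OMFP at 25 µM / Doses: 20 µM, 1% DMSO / Read-out: percent inhibition scaled to no-enzyme and uninhibited-enzyme controls, plate-pattern corrected / Detection: FITC-channel fluorescence of OMFP product / Medium: Bis-Tris buffer pH 6.0, 2.5 mM DTT, 0.005% Tween 20 / Schedule: 20 min at room temperature, dark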
DNMT1 inh – blocks human DNA methyltransferase DNMT1; inhibition (reported as % activation of signal), % at 10 µM; DNMT1 molecular beacon, Hinp1I cleavage, fluorescence; 360,000 tested, 0.83% active; in the data active = inhibition above about 50%
Scp1 confirm – Scp-1 (human) inhibition, single-dose confirmed; shares compounds with Scp-1 inhibitor; 2,500 tested, 61% active; AID 540281; recombinant SCP-1 catalytic domain, phosphate release, malachite green absorbance; inhibition, % at 20 µM;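 note: plate controls were DMSO with enzyme for no effect and buffer wells lacking enzyme for full effect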
Scp-1 MG ctr – interferes with malachite green readout, flagging false Scp-1 hits; shares compounds with Scp-1 inhibitor; Colorimetric interference counterscreen, malachite green absorbance 630 nm; apparent inhibition (interference), % at 20 µM; 2,500 tested, under 10 active;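 note: compounds added after enzyme reaction finished so only phosphate colour detection is probed; plate controls were DMSO wells with completed Scp-1 reaction for no effect and substrate wells lacking enzyme for full effect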
Scp1 DSF – Scp-1 (human) binding by thermal shift | thermal shift relative to vanadate control, % at 40 µM | Recombinant SCP1, Sypro Orange thermal shift Tm | AID 540329 | shares compounds with Scp-1 inhibitor | 1,500 tested, 25% active;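 active = substances whose mean melting-temperature shift, as a percentage of the reference inhibitor's shift, reaches about 5.3%, limit read from the data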;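 note: 0% = Tm of DMSO wells and 100% = Tm with sodium orthovanadate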
Active calls of the source: *; . = no result shown.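 Rule for the calls, unless noted: active = inhibition of at least 30% at 20 µM; inactive = the rest.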

SMILES	Scp-1 inhibitor	SUMO1 PPI mod	LMPTP block	STEP inh	DNMT1 inh	Scp1 confirm	Scp-1 MG ctr	Scp1 DSF
CCOC(=O)/C(CCC[N+](C)(CC)CC)=N\O	98.7*	-0.8	-0.6	0.2	5.0	-8.4	-14.5	.
Cn1c(NC(=O)c2ccc(C(C)(C)C)cc2)cc(=O)n(C)c1=O	-6.6	1.7	0.6	2.0	2.6	-20.6	-12.8	.
O=[N+]([O-])c1cccc(/C=N/n2c(-c3cccnc3)n[nH]c2=S)c1	2.7	-6.1	-1.8	4.4	2.8	.	.	.
CCc1nnc(NC(=O)C2(C)COC(c3ccccc3)OC2)s1 (configuration not stated)	54.6*	-0.4	-1.1	0.0	0.1	-4.7	-3.5	.
CCCCNC(=O)C1CCC(CNS(=O)(=O)c2cccc3nsnc23)CC1 (configuration not stated)	-4.7	-37.8	-0.1	2.5	0.5	.	.	.
CCCn1c(N2CCN(CC(=O)c3c[nH]c4ccccc34)CC2)nc2c1c(=O)[nH]c(=O)n2C	99.1*	1.3	-2.8	-1.7	-7.2	-11.1	-6.5	.
O=C1C=C(c2ccc3c(c2)OCO3)C[C@@H](c2ccc3c(c2)OCO3)C1	6.0	-4.1	0.6	-0.2	6.2	.	.	.
CC(C)(O)CCCC(C)(O)c1ccc(C(=O)O)cc1O (configuration not stated)	60.9*	7.7	-1.4	-1.6	26.7	51.9*	1.7	6.1*
Cc1ccc2nc(-c3ccc(N4C(=NC(=O)CCC(=O)O)SC5CS(=O)(=O)CC54)cc3)sc2c1 (configuration not stated)	51.3*	9.1	2.3	-0.4	56.2*	55.3*	-13.1	-4.0
Cc1ccc(Cl)cc1C1=CC(=O)C[C@H](c2ccc(F)cc2)C1	-7.7	1.4	4.2	3.2	3.6	.	.	.
COc1ccc(CCC(N)=O)cc1OC	16.4	-2.8	0.0	4.1	1.2	.	.	.
Cc1c(/C(O)=C2/C(=O)C(=O)N(CCN3CCOCC3)C2c2ccco2)cnn1-c1ccccc1 (configuration not stated)	-4.3	-5.9	0.7	1.3	0.4	-12.6	-6.8	.
O=C(CCN1C(=O)/C(=C/c2ccc3c(c2)OCO3)SC1=S)Nc1ccc(C(=O)O)cc1	84.3*	4.2	92.2*	17.8	5.1	70.8*	-11.2	8.7*
O=C(O)c1c[nH]c2c([N+](=O)[O-])cccc2c1=O	82.7*	-9.2	2.9	8.5	19.5	53.5*	-11.4	-12.0
COC(=O)c1ccccc1NC(=O)c1cc[n+]([O-])cc1	0.2	-6.4	-1.2	1.5	-1.4	.	.	.
COCCNC(=S)N1CCC2CC1c1cc(-c3ccc4c(c3)OCO4)ccc12 (configuration not stated)	.	11.2	1.3	0.2	-1.6	.	.	.
CCCNC(=O)C1(C)CCCN(C(=O)c2c(F)ccc(C)c2F)C1 (configuration not stated)	.	0.1	-1.1	0.7	1.2	.	.	.
N=c1nc2n(cc1F)C1OC(CO)C(O)C1O2 (configuration not stated)	71.5*	2.0	1.1	-1.7	-0.5	-1.0	-7.3	.
CCOC(=O)C1=C(C)NC(C)=C(C(=O)OCC)C1C(=O)OCC(=O)Nc1ccc(NC(C)=O)cc1	.	7.5	-0.9	1.5	-3.4	.	.	.
CC(Oc1ccccc1)C(=O)N=C1SC2CS(=O)(=O)CC2N1c1cccc(F)c1 (configuration not stated)	-2.2	3.9	-0.5	-4.0	-1.6	.	.	.
Cc1ccnc2nc(C(=O)OCC(=O)c3ccc(NC(=O)CC(C)C)cc3)nn12	27.5	0.3	1.6	0.6	-7.5	.	.	.
Cc1ccc(/C=N/NC(=O)CCCOc2ccc(Cl)cc2Cl)cc1[N+](=O)[O-]	58.5*	0.1	9.0	4.7	16.9	37.8*	-11.2	5.2
COc1ccc(CCNC(C(=O)Nc2cc(C)cc(C)c2)c2ccccc2)cc1 (configuration not stated)	54.1*	1.8	3.9	0.2	-2.9	-9.0	-5.4	.
O=C(NNC1OC(CO)C(O)C(O)C1O)c1cccc(Br)c1 (configuration not stated)	-19.1	1.3	-0.5	-3.3	6.2	10.3	1.4	.
Cc1ccccc1CNC(=O)CN1C(=O)c2ccccc2S1(=O)=O	1.8	-1.4	-0.3	-0.5	-1.9	.	.	.
SMILES	Scp-1 inhibitor	SUMO1 PPI mod	LMPTP block	STEP inh	DNMT1 inh	Scp1 confirm	Scp-1 MG ctr	Scp1 DSF
Cc1ccccc1C(=O)Nc1ccnn1C1CCN(C(=O)c2cnsn2)CC1	1.1	1.8	-0.7	-0.3	1.4	.	.	.
COc1ccc(C(=O)N/N=C\C(C)=C\c2ccccc2)cc1OC	6.5	-14.5	-0.1	-1.8	-4.9	.	.	.
COc1nc(-c2ccccc2)ccc1-c1noc(-c2ccco2)n1	98.7*	4.6	2.4	1.8	-8.8	-5.6	-16.7	.
CC(=O)Nc1ccc(S(=O)(=O)NCCC(=O)NCc2ccco2)cc1	.	-1.6	-0.4	-2.3	2.4	.	.	.
Cn1ccnc1COc1ccc(C=O)cc1	-11.7	1.6	-0.9	1.4	-1.3	.	.	.
COC(=O)C(C)Sc1n[nH]c(=S)s1 (configuration not stated)	3.0	1.5	-0.3	-1.3	-2.5	.	.	.
N#C/C(=C\c1ccc[nH]1)C(=O)Nc1ccccc1[N+](=O)[O-]	55.0*	25.5	32.4	-0.9	21.1	64.2*	-6.5	5.3*
C1=CC2=NC34CCCCC3CC3=C(CCCC3)N4C2=CC1=NC1CCCCC1 (configuration not stated)	68.0*	-12.0	9.8	3.1	-4.2	-6.2	-4.6	.
O=C(NCC1CCCO1)c1cc(-c2ccncc2)nc2ccccc12 (configuration not stated)	4.4	-13.8	0.0	1.2	0.5	.	.	.
O=C(NCc1ccon1)c1ccc(OC2CCN(CCc3ccccc3)CC2)cc1	0.6	2.0	1.0	-1.9	-2.3	.	.	.
Cc1cccc(Nc2nnc(SCC(=O)c3c(N)n(C4CC4)c(=O)[nH]c3=O)s2)c1	-3.3	1.1	2.1	-1.1	2.0	.	.	.
CCN1C(=NCc2cc(OC)c(OC)c(OC)c2)N[C@@H](c2ccccc2)C(C(=O)OC)=C1C	54.2*	2.8	0.1	0.4	5.3	-13.4	-13.1	.
O=C(CCCN1C(=O)/C(=C\c2ccco2)SC1=S)Nc1ccc2ccccc2c1	-4.1	6.1	8.1	0.8	-7.0	.	.	.
O=C(NCc1cccnc1)c1cccc(S(=O)(=O)N2CCOCC2)c1	63.6*	0.7	-1.0	4.5	-3.2	-15.3	-10.4	.
COc1ccncc1-c1csc(C(O)c2ccccc2)n1 (configuration not stated)	.	1.3	-1.1	-0.1	2.7	.	.	.
